Assay results taken from ChEMBL document CHEMBL1128557, “Synthesis, antitumor activity, and chemical properties of silaplatin and related platinum (II) and platinum (IV) complexes derived from beta-silyl amines” (J Med Chem, 1995).

Columns and labels:
Tumor Cell line [1] = experiment: The compound was evaluated in vitro for the log10 molecular concentration that caused 50 % of 60 human tumor cell line kills; assay type: ADME, cell-based
In short: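 Human tumor cell lines (leukemia, non-small-cell lung, ovarian, renal) were preincubated 24 h. Platinum complexes were then added as five 10-fold dilutions, 0.01–100 μM, for 48 h, followed by in situ fixation and staining, with solubilized stain read spectrophotometrically. Log LC50 (50% cell kill) was averaged across cell lines within one experiment.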

Tumor Cell line [2] = experiment: Evaluated in vitro for the log10 molecular concentration that caused […] tumor growth of 60 human tumor cell lines.; assay type: functional, cell-based
In short: (§1)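 Cells preincubated 24 h, then exposed to the agent at five 10-fold dilutions (0.01–100 μM for the platinum complexes) for 48 h. Cells fixed in situ and stained; solubilized stain read spectrophotometrically. Panel of leukemia, non-small-cell lung, ovarian and renal lines. Log GI50 or TGI taken per cell line in one experiment, then averaged across lines.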

Tumor Cell line [3] = experiment: Evaluated in vitro for the log10 molecular concentration that caused 50 % inhibition of tumor growth of 60 human tumor cell lines; assay type: functional, cell-based; in short: as §1

GI50 (Tumor Cell line [3]) [µM]	Substance	Log LC50 (Tumor Cell line [1])	TGI (Tumor Cell line [2]) [µM]
	[Bis(aminomethyl)tetramethylenesilane]tetrachloropaltinum(IV)	> -4	
25.7	[Bis(aminomethyl)tetramethylenesilane]dichloropaltinum(II)		89.1
